# Experimental data as given in ChEMBL document CHEMBL1143818, “Prevention of brain injury by the nonbacteriolytic antibiotic daptomycin in experimental pneumococcal meningitis” (2007).
# Active and inactive are the calls of the source. The rule behind the calls is not given here.
# Key:
# Streptococcus pneumoniae [1] = assay: Antimicrobial activity against Streptococcus pneumoniae infected Wistar rat CSF assessed as decrease in bacterial titer at 50 mg/kg, sc after 2 hrs; type: functional; details: route subcutaneous
# Outline: (§1)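 Eleven-day-old Wistar rats infected intracisternally with 1.3 × 104 ± 0.5 × 10^4 CFU of S. pneumoniae serotype 3 clinical isolate in 10 μl saline. Single s.c. antibiotic dose started 18 h post-infection. CSF taken by cisterna magna puncture before therapy and at 20 h and 24 h post-infection. CFU counted by plating serial dilutions of 10 μl CSF on blood agar (detection limit 10^3 CFU/ml).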
# Streptococcus pneumoniae [2] = assay: Antibacterial activity against Streptococcus pneumoniae serotype 3; type: functional
# Outline: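 MIC by gradient-strip diffusion (Etest) on blood agar plates inoculated with the study's serotype 3 clinical isolate, run per manufacturer's recommendations. Reference strain ATCC 49619 was tested in parallel. Result read as MIC in mg/liter.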
# Streptococcus pneumoniae [3] = assay: Antibacterial activity against Streptococcus pneumoniae ATCC 49619; type: functional
# Outline: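 MIC by antibiotic gradient strip (Etest) on blood agar plates inoculated with the strain, per manufacturer's recommendations; reference strain tested in parallel with the serotype 3 clinical isolate.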
# Rattus norvegicus [4] = assay: Effect on TNFalpha level in Streptococcus pneumoniae infected Wistar rat CSF at 50 mg/kg, sc after 2 to 6 hrs y ELISA; type: functional; details: route subcutaneous
# Outline: (§2)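 Infant Wistar rats (11 days old) infected intracisternally with S. pneumoniae serotype 3 (1.3 × 104 ± 0.5 × 10^4 CFU). Single s.c. antibiotic dose given 18 h post-infection. CSF sampled by intracisternal puncture 2 and 6 h after dosing and at 24 h post-infection. Samples spun 5 min at 13,000 rpm, 4°C to remove bacteria and leukocytes, diluted 20-fold, then assayed for rat TNF-α by ELISA (detection limit <5 pg/ml).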
# Rattus norvegicus [5] = assay: Decrease in TNFalpha level in Streptococcus pneumoniae infected Wistar rat CSF at 50 mg/kg, sc after 24 hrs by ELISA; type: functional; details: route subcutaneous; outline: as §2
# Streptococcus pneumoniae [6] = assay: Effect on Streptococcus pneumoniae infection induced elevation of MMP9 level in Wistar rat CSF assessed as MMP-9/MMP-2 index at 50 mg/kg, sc after 20 hrs by gel zymography; type: functional; details: route subcutaneous
# Outline: (§3)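 Intracisternally infected 11-day-old Wistar rats (S. pneumoniae serotype 3) dosed s.c. from 18 h. CSF sampled at 20, 24 or 40 h post-infection. 3 μl CSF run on nonreducing 10% SDS-PAGE containing 1% gelatin. Gels washed 1 h in 2.5% Triton X-100, incubated 18 h at 37°C (50 mM NaCl, 10 mM CaCl2, 50 mM Tris, pH 7.6), Coomassie stained. Lysis zones at 92 and 72 kDa measured by densitometry and reported as MMP-9/MMP-2 ratio. Uninfected saline-injected rats served as controls.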
# Streptococcus pneumoniae [7] = assay: Effect on Streptococcus pneumoniae infection induced elevation of MMP9 level in Wistar rat CSF assessed as MMP-9/MMP-2 index at 50 mg/kg, sc after 24 hrs by gel zymography; type: functional; details: route subcutaneous; outline: as §3
# Streptococcus pneumoniae [8] = assay: Effect on Streptococcus pneumoniae infection induced elevation of MMP9 level in Wistar rat CSF assessed as MMP-9/MMP-2 index at 50 mg/kg, sc after 40 hrs by gel zymography; type: functional; details: route subcutaneous; outline: as §3
# Streptococcus pneumoniae [9] = assay: Effect on Streptococcus pneumoniae infection induced brain injury in Wistar rat hippocampal dentate gyrus assessed as number of apoptotic cells at 50 mg/kg, sc after 24 hrs; type: functional; details: route subcutaneous
# Outline: (§4)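 Following intracisternal pneumococcal infection and s.c. dosing from 18 h, brains were taken at 20, 24 or 40 h after PFA perfusion. Cells with fragmented bodies or condensed nuclei were counted blind in three ×400 fields in each of the four dentate gyrus blades. Counts averaged over twelve coronal sections per animal. Uninfected rats served as controls.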
# Streptococcus pneumoniae [10] = assay: Effect on Streptococcus pneumoniae infection induced brain injury in Wistar rat hippocampal dentate gyrus assessed as number of apoptotic cells at 50 mg/kg, sc after 40 hrs; type: functional; details: route subcutaneous; outline: as §4
# Streptococcus pneumoniae [11] = assay: Antimicrobial activity against Streptococcus pneumoniae infected Wistar rat CSF assessed as decrease in bacterial titer at 50 mg/kg, sc after 6 hrs; type: functional, organism-based; parameters: dose 50 mg/kg; outline: as §1
# Streptococcus pneumoniae [12] = assay: Effect on Streptococcus pneumoniae infection induced brain injury in Wistar rat hippocampal dentate gyrus assessed as number of apoptotic cells at 50 mg/kg, sc after 20 hrs; type: functional; details: route subcutaneous; outline: as §4
# Rattus norvegicus [13] = assay: Effect on TNFalpha level in Streptococcus pneumoniae infected Wistar rat CSF at 100 mg/kg, sc after 2 to 6 hrs y ELISA; type: functional; details: route subcutaneous; outline: as §2
# Rattus norvegicus [14] = assay: Decrease on TNFalpha level in Streptococcus pneumoniae infected Wistar rat CSF at 100 mg/kg, sc after 24 hrs by ELISA; type: functional; details: route subcutaneous; outline: as §2
# Streptococcus pneumoniae [15] = assay: Antimicrobial activity against Streptococcus pneumoniae infected Wistar rat CSF assessed as decrease in bacterial titer at 100 mg/kg, sc after 2 hrs; type: functional; details: route subcutaneous; outline: as §1
Structure (SMILES),Log10 cfu (Streptococcus pneumoniae [1]),MIC (Streptococcus pneumoniae [2]) [µg/mL],MIC (Streptococcus pneumoniae [3]) [µg/mL],Activity (Rattus norvegicus [4]) [pg/mL],Activity (Rattus norvegicus [5]) [pg/mL],Ratio (Streptococcus pneumoniae [6]),Ratio (Streptococcus pneumoniae [7]),Ratio (Streptococcus pneumoniae [8]),Activity (Streptococcus pneumoniae [9]) [%],Activity (Streptococcus pneumoniae [10]) [%],Activity (Streptococcus pneumoniae [11]),Activity (Streptococcus pneumoniae [12]) [%],Activity (Rattus norvegicus [13]) [pg/mL],Activity (Rattus norvegicus [14]) [pg/mL],Log10 cfu (Streptococcus pneumoniae [15])
CCCCCCCCCC(=O)N[C@@H](Cc1c[nH]c2ccccc12)C(=O)N[C@H](CC(N)=O)C(=O)N[C@@H](CC(=O)O)C(=O)N[C@@H]1C(=O)NCC(=O)N[C@@H](CCCN)C(=O)N[C@@H](CC(=O)O)C(=O)N[C@H](C)C(=O)N[C@@H](CC(=O)O)C(=O)NCC(=O)N[C@H](CO)C(=O)N[C@@H]([C@H](C)CC(=O)O)C(=O)N[C@@H](CC(=O)c2ccccc2N)C(=O)O[C@@H]1C,3.6 /ml,0.25,0.38,3059,352,1.6,1.2,0.6,14.9,6.1,Active,5.5,,,
CO/N=C(\C(=O)N[C@@H]1C(=O)N2C(C(=O)O)=C(CSc3nc(=O)c(O)nn3C)CS[C@H]12)c1csc(N)n1 [CEFTRIAXONE],,0.023,0.094,,,,,,,,,,4578,249,6.3 /ml
